PG9 binder: PG9 antibody binding by small molecule; TR-FRET gp120-PG9 antibody binding; inhibition, % at 6.7 µM; 0.43% of 360,000 active; in the data active = inhibition above about 8.5%
NR2E3 ag-1: NR2E3 (human) agonism; 0.12% of 320,000 active; Q9Y5X4; inhibition of corepressor binding, % at 4.78 µM; AID 2300; GST-NR2E3/biotin-RetCOR TR-FRET, 1536-well;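 active = percent inhibition above the cutoff of mean plus 3 SD of all tested compounds, set per screening campaign, cut at about 20% in these data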
Target sequence (Q9Y5X4 whole entry, looked up): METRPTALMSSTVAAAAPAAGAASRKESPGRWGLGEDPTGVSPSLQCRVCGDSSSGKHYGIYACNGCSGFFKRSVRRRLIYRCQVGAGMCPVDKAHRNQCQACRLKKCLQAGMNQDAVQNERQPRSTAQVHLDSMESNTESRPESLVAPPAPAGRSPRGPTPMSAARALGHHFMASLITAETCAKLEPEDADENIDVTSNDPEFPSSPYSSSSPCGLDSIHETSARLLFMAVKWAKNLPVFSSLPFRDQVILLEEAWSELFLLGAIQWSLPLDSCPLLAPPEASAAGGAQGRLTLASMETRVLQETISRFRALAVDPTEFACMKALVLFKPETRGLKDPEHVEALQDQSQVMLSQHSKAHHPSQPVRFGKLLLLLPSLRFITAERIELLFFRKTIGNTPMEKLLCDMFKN
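Material: NR2E3–RetCOR corepressor complex / Incubation: Compound–protein incubation for 5 h at 4 °C / Dosing: compound at 4.8 µM, single dose / Detection: time-resolved FRET / Benchmarks: high control biotin, low control 0.6% DMSO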
Rev-erbA mod: modulators of human Rev-erb alpha DNA binding; P20393; Rev-erbα–FITC-DNA binding, fluorescence polarization, 90 min; activity, % at 10 µM; 0.79% of 370,000 active; AID 1259318;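 active = activity above about 14%, limit read from the data; passing the limit was not always enough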
PKA-R2B activ: PKA-R2B complex activation. P22694+P31323. PKA-R2B holoenzyme dissociation, Cy5-IP20 fluorescence polarization; R2B truncated from residue 108, S112A mutant; 0% DMSO only, 100% 113 µM cGMP. activation, % at 11.4 µM. 0.079% of 340,000 active;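 active = activation above a cutoff set at the mean over all compounds plus 3 SD, cut at about 18% in these data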;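 also: higher means more holoenzyme dissociation and a rise in polarization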
PKA-R1A activ: PKA-R1A complex activation. P00514+P68181. PKA-R1A dissociation, Cy5-IP20 fluorescence polarization; scaled: DMSO 0%, 113 µM cGMP 100%. activation, % at 11.4 µM. 0.083% of 340,000 active. AID 504707;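 active = percent activation above the mean of all tested compounds plus 3 SD, cut at about 19% in these data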;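 also: higher means more PKAc released from R1A so a rise in polarization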
NR2E3 ag-2: activates human NR2E3 receptor; AID 602229; inhibition of corepressor binding, % at 3.98 µM; CHO-S Gal4-NCOR/VP16-NR2E3 two-hybrid, luciferase; Q9Y5X4; 0.35% of 360,000 active;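 active = inhibition above the mean of all tested compounds plus 3 SD, cut at about 70% in these data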;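 also: higher means lower luciferase signal from less NR2E3 corepressor binding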
Rev-erbA confirm: confirmation of modulators of human Rev-erb alpha DNA binding | shares compounds with Rev-erbA mod | Rev-erb alpha FITC-DNA binding, fluorescence polarization, 90 min | activation, % at 25 µM | 61% of 3,000 active | AID 1259319;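 active = activation at or above a set limit, or at least 3 SD above the negative control mean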
RORg DNA counter: RORgamma DNA-binding activity, dose-response counter-screen; shares compounds with Rev-erbA mod; purified RORgamma protein-FITC-DNA binding, fluorescence polarization; IC50, µM; 8% of 910 active;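 active = Compounds whose fitted half-maximal concentration for disrupting protein-DNA binding is below 10 micromolar; the record names Rev-erb in its text, so the target is in doubt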
Of the large screens only hits and unclear results are named; the others gave an inactive call (follow-up assays come after a bar, where shown). Shown are actives, neighbours in structure and some others; about 1.6% of the full set was active somewhere.

CCOC(=O)c1oc2ccccc2c1NC(=O)COc1cccc(OC)c1	Rev-erbA mod 23.3 | Rev-erbA confirm inactive
CCOC(=O)c1c(NC(=O)CSc2nnc(-c3ccccc3)o2)sc(C(C)=O)c1C	none
COc1cc(/C=C(\C#N)c2nc3ccccc3o2)ccc1O	Rev-erbA mod 42.7 | Rev-erbA confirm 59.7 | RORg DNA counter inactive
Cc1cc2cc(C#N)c(SCC(=O)Nc3nonc3C)nc2cc1C	Rev-erbA mod 20 | Rev-erbA confirm 33 | RORg DNA counter inactive
COc1ccccc1C(=O)COC(=O)c1cc(S(=O)(=O)N2CCCCC2)ccc1N1CCOCC1	none
CC[C@H](CCCc1ccc(OC)cc1)CCC(=O)N(c1ccccc1)c1ccccc1	none (no result: PG9 binder, NR2E3 ag-1, PKA-R2B activ, PKA-R1A activ, NR2E3 ag-2)
COc1ccccc1-c1ccc2c(c1)C(C)(Cc1cccc(C#N)c1)C(=O)N2 (configuration not stated)	Rev-erbA mod 45.7 (no result: NR2E3 ag-1, PKA-R2B activ, PKA-R1A activ) | Rev-erbA confirm 43.4 | RORg DNA counter inactive
Oc1c(C2=NCCNC(C(F)(F)F)=C2)ccc2ccccc12	Rev-erbA mod 18 (no result: NR2E3 ag-1) | Rev-erbA confirm inactive
COc1cc(C(C)=O)ccc1Oc1ncnc2c1cnn2-c1ccc(F)cc1	Rev-erbA mod 25 | Rev-erbA confirm inactive
CCCC(=O)Nc1ccc(-c2nc3cc(C)ccc3o2)cc1	none
CC(=O)Nc1ccc(NC2=C/C(=N/S(=O)(=O)c3cccs3)c3ccccc3C2=O)cc1	none (no result: PKA-R2B activ, PKA-R1A activ)
CCOC(=O)c1sc(NC(=O)CN2C(=O)NC3(CCC(C)CC3)C2=O)c(C(=O)OCC)c1C (configuration not stated)	Rev-erbA mod 36 | Rev-erbA confirm 20
COCCN(Cc1cc2cc(C)ccc2n2nnnc12)C(=S)Nc1ccccc1C	Rev-erbA mod 87 | Rev-erbA confirm 40 | RORg DNA counter inactive
CCOc1ccc2[nH]c(C)cc(=O)c2c1	none
CC(C)c1ccc(S(=O)(=O)c2nnn3c2nc(N2CCCCC2)c2ccccc23)cc1	Rev-erbA mod 30 | Rev-erbA confirm 29
COc1cc(/C=C2\SC(=S)N(CC(=O)O)C2=O)ccc1OC(=O)c1ccco1	none
O=C(Nc1ccc2c(c1)OCCO2)C(c1ccnc2ccccc12)N1CCN(c2ccc(F)cc2)CC1 (configuration not stated)	none (no result: NR2E3 ag-1, PKA-R2B activ, PKA-R1A activ)
Cc1cc(SC(C)C(=O)O)nc2ccccc12 (configuration not stated)	none
C[C@H]1[C@@H](OC(=O)Nc2ccc(C(F)(F)F)cc2)CC[C@@]23CCCN2C(=O)CCC[C@@H]13	none (no result: PG9 binder, NR2E3 ag-1, PKA-R2B activ, PKA-R1A activ, NR2E3 ag-2)
Oc1c(C=Nc2cccc3cccnc23)sc2ccccc12	Rev-erbA mod 26.3 (no result: PKA-R2B activ, PKA-R1A activ, NR2E3 ag-2) | Rev-erbA confirm 36.3 | RORg DNA counter inactive
N[C@@H](CC(=O)N1CCn2c(nnc2C(F)(F)F)C1)Cc1cc(F)c(F)cc1F	none (no result: PG9 binder, NR2E3 ag-1, PKA-R2B activ, PKA-R1A activ, NR2E3 ag-2)
O=S(=O)(NCc1ccccc1)c1ccc(-c2cnc(C3CC3)o2)cc1	none
Cc1cc(C)c2c(n1)nn1c(N3CCN(c4ccccc4)CC3)cc(C)nc21	Rev-erbA mod 40 | Rev-erbA confirm 26
CCc1cc2cc(C)cc(C)c2nc1SCC(=O)Nc1cc(C)on1	none
CC(C)OC(=O)CC(=O)CSc1nc(-c2ccc(F)cc2)cc(-c2ccccc2)c1C#N	Rev-erbA mod 35.9 | Rev-erbA confirm 26.4
COc1cccc(COC(=O)c2cc(S(=O)(=O)N3CCCCC3)ccc2N2CCOCC2)c1OC	Rev-erbA mod 20 | Rev-erbA confirm inactive
CC(CCN1CCC(C(O)(c2ccccc2)c2ccccc2)CC1)Oc1ccccc1C#N (configuration not stated)	none (no result: PG9 binder, NR2E3 ag-1, PKA-R2B activ, PKA-R1A activ, NR2E3 ag-2)
CCOC(=O)c1c(NC(=O)CN2C(=O)NC3(CCCCCC3)C2=O)sc(C)c1-c1ccc(C)cc1	Rev-erbA mod 25 | Rev-erbA confirm 17
COc1ccccc1-c1nc(SCC(=O)Nc2cc(C)on2)c2c(=O)n(C)c(=O)n(C)c2n1	Rev-erbA mod 72 | Rev-erbA confirm 60 | RORg DNA counter inactive
COC(=O)C1CCC(CNC(=O)C(Cc2ccc3c(c2)OCO3)NC(C)=O)CC1 (configuration not stated)	none (no result: PG9 binder, NR2E3 ag-1, PKA-R2B activ, PKA-R1A activ, NR2E3 ag-2)
CC(=O)Nc1ccc(NC(=O)c2cccc(-c3cc4ccccc4oc3=O)c2)cc1	none
CCc1ccc(NC(=O)CSc2nc3cc(C(=O)OC)ccc3c(=O)n2Cc2ccco2)cc1	none
CC1CN(C(=O)/C=C/c2ccccc2[N+](=O)[O-])CC(C)O1 (configuration not stated)	Rev-erbA mod 18 | Rev-erbA confirm inactive
CCc1ccc(CCNC(=O)OCCCN2CCC3(CCC(C)CC3)C2=O)cc1 (configuration not stated)	none (no result: PG9 binder, NR2E3 ag-1, PKA-R2B activ, PKA-R1A activ, NR2E3 ag-2)
CCc1cc2cc(C)cc(C)c2nc1SCC(=O)N1CCCC1	Rev-erbA mod 58.1 | Rev-erbA confirm 41.4 | RORg DNA counter inactive
CCC(=O)OCCCN1CCC2(CCCCC2)C1=O	none (no result: PG9 binder, NR2E3 ag-1, PKA-R2B activ, PKA-R1A activ, NR2E3 ag-2)
COc1ccc(OC)c(C2NC(=O)c3sc(=S)n(-c4ccccc4)c3N2)c1 (configuration not stated)	Rev-erbA mod 39 | Rev-erbA confirm inactive
C=CCNC(=O)Nc1ccc2c(c1)[C@]1(CC(=O)N(CC(C)C)C1c1ccccc1)C(=O)N2C (some centres not stated)	none (no result: PG9 binder, NR2E3 ag-1, PKA-R2B activ, PKA-R1A activ, NR2E3 ag-2)
O=C(Nc1nc2c(Cl)cccc2s1)c1ccc([N+](=O)[O-])o1	none
COc1cc(N=Nc2ccc(C)cc2S(N)(=O)=O)c(C)cc1N	Rev-erbA mod 24.8 (no result: NR2E3 ag-1) | Rev-erbA confirm 20.9
N#Cc1cc(C#N)c(N2CCN(c3cccc(Cl)n3)CC2)nc1N	Rev-erbA mod 26 | Rev-erbA confirm 71 | RORg DNA counter inactive

High-throughput results deposited in PubChem BioAssay by several laboratories.
